Most compounds without a hit are left out; they make up all but 5.6% or so of the library.
MPTP block = mitochondrial permeability transition pore inhibitors, primary screen, biochemical, isolated mouse mitochondria, absorbance | Ca2+ swelling absorbance, 30 min | inhibition, % at 10 µM | hit rate 1.4% among 360,000;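 active means inhibition of 50% or more, scaled per plate between neutral and stimulator controls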;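 further: 0% = DMSO wells given calcium and 100% = 1 mM EGTA wells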
GRIN3A LBD mod = binders of NR3A ligand-binding domain, primary screen, biophysical, differential scanning fluorimetry, uHTS. Glutamate receptor ionotropic, NMDA 3A (GRIN3A) ligand-binding domain. Tm shift relative to glycine control, % at 25 µM. hit rate 2.5% among 340,000. NR3A LBD differential scanning fluorimetry, Tm shift; 0% = protein alone, 100% = glycine-bound protein;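 active means melting temperature shift of at least 10% of the positive control shift, at one fixed dose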
CHOP inhibitor = inhibitors of CHOP promoter induction, primary screen, cell-based, unfolded protein response, luciferase reporter | inhibition, % at 10 µM | hit rate 3.8% among 220,000 | CHO-K1 CHOP-promoter luciferase, tunicamycin-induced, 15-18 h;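 active means compounds that reduced the stress-induced luciferase reporter signal by more than about 70% of percent inhibition, limit read from the data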;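 further: 0% = tunicamycin plus vehicle and 100% = wells without tunicamycin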
aDG glyco act = activators of alpha-DG glycosylation, primary screen, uHTS, Pro5-aDG cells, AlphaScreen | hit rate 0.22% among 360,000 | activation, % at 10 µM | AID 624168, 2012 | alpha-DG glycosylation AlphaScreen (IIH6); 0% Pro5, 100% B10-LARGE cell signal;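 active means activation of at least 8% versus controls, or a plate z-score of at least 8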;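 further: Pro5 are CHO cells carrying HIG-tagged alpha-DG that lacks glycosylation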
XBP1 UPR activ = activators of adaptive XBP1 UPR arm, primary screen, cell-based, CHO-XBP1 luciferase reporter, luminescence, uHTS | IRE1-XBP1 UPR activation; percent of tunicamycin response, DMSO as zero | hit rate 0.33% among 330,000 | activation, % at 20 µM;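 active means versus positive control, 20 µM dose yields 30% or more activation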;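 further: 100% = tunicamycin at 10 µg/mL and 0% = DMSO only wells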
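Material: CHO cell line with stable XBP1 luciferase reporter; buffer or medium: F12 medium containing 10% fetal bovine serum; compound: single point, 20 µM final compound, 1% DMSO; incubation: 6 h treatment, 37 °C; measured by: glow luminescence from Steady-Glo reagent; evaluation: activation, % of tunicamycin; control set: tunicamycin high, DMSO low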
CHOP UPR activ = activators of apoptotic CHOP UPR arm, primary screen, cell-based, CHO-CHOP luciferase reporter, luminescence, uHTS; UPR activation; percent of tunicamycin response over DMSO baseline; activation, % at 10 µM; hit rate 0.34% among 330,000;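 active means at 10 µM dose, activation of 40% or more, normalized to positive control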;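 further: 100% = tunicamycin at 10 µg/mL and 0% = DMSO alone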
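System: CHO-CHOP luciferase reporter cell line | Buffer or medium: F12 medium containing 10% fetal bovine serum | Doses: One dose, 10 µM in 0.5% DMSO | Times: 6 h compound exposure at 37 °C after overnight seeding | Signal: Luciferase luminescence | Read-out: % activation vs tunicamycin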
Starred values were filed as active, the others as inactive; . = no result given.

SMILES	MPTP block	GRIN3A LBD mod	CHOP inhibitor	aDG glyco act	XBP1 UPR activ	CHOP UPR activ
Cc1ccccc1-n1c(SCC(=O)NC(N)=O)nc2sc(-c3ccccc3)cc2c1=O	0.2	-2.3	37.9	0.0	-2.3	3.1
NC(=O)c1ccsc1NC(=O)COC(=O)c1ccc([N+](=O)[O-])o1	-0.5	12.0*	.	0.3	-2.8	0.2
CC(C)CN(/C=N/c1sc2c(c1C#N)CCCCC2)CC(C)C	-0.5	2.1	73.5*	0.1	1.2	1.0
CCCC(C(=O)O)N1C(=O)/C(=C2\C(=O)N(C)c3ccccc32)SC1=S (stereo not given)	-10.6	26.8*	.	-0.1	.	.
Fc1ccc(-n2cc(-c3ccccc3)c3c(N4CCOCC4)ncnc32)cc1	-0.4	-7.3	70.1*	0.0	0.2	-0.4
CN(Cc1ccccc1)Cc1nc2scc(-c3ccccc3)c2c(=O)[nH]1	1.2	-1.1	9.5	-0.1	-2.4	-0.3
O=C1CCc2cc(S(=O)(=O)Nc3ccccc3)cc3c2N1CCC3	-0.2	-1.2	.	0.1	-4.9	0.4
Cc1ccc2cc3c(NC(=O)C(C)C)nn(C)c3nc2c1	0.0	-0.5	78.1*	0.1	-0.4	-2.1
COc1ccc(N/N=C(\C#N)C(=N)N2CCCCC2)cc1	5.4	-2.2	5.7	-0.1	3.0	3.3
CC1(C)C(=O)Nc2ccccc2N1C(=O)COc1ccc(C#N)cc1	-1.7	-0.2	.	-0.1	0.4	-0.3
O=C(/C=C/c1ccc(Cl)cc1Cl)Nc1ccncc1	41.6	31.6*	46.2	1.5	-0.1	3.5
COc1cc(N=Nc2ccc(C)cc2S(N)(=O)=O)c(C)cc1N	0.0	-2.4	.	-0.3	.	.
Cc1cc(C)n(-c2ccc3cccc(NS(C)(=O)=O)c3n2)n1	0.1	-2.0	74.2*	0.8	1.1	-3.5
CN(C1=C(N2CCCCC2)C(=O)c2ccccc2C1=O)c1ccccc1	1.5	-2.6	71.3*	-1.0	-2.0	-1.2
Cc1nc(-c2cccc(NS(=O)(=O)c3ccc4ccccc4c3)c2)cs1	23.4	10.4*	-11.3	0.0	-1.0	1.7
CCCOC(=O)c1ccc(NC(=O)COC(=O)C2CCN(c3ccc(C(F)(F)F)cn3)CC2)cc1	0.6	21.2*	.	0.0	.	.
Cc1[nH]c2ccccc2c1/C=N/NC(=O)c1cc(-c2cccs2)[nH]n1	0.9	21.0*	8.5	-0.6	6.9	1.2
Cc1nn(-c2ccccc2)c2nc(C(F)(F)F)[nH]c(=O)c12	7.4	-1.0	-7.6	-0.5	0.0	-1.1
CCCCCn1c(=O)[nH]c2cc(C(=O)NCc3ccc4c(c3)OCO4)ccc2c1=O	1.7	-3.9	57.5	0.1	-0.3	0.7
Cc1cc(C)c2nc(SCC(=O)NCCC3=CCCCC3)cc(C)c2c1	3.7	7.7	92.4*	-0.2	0.0	1.3
CC1(CCc2ccccc2)NC(=O)NC1=O (stereo not given)	-3.3	-2.1	.	-0.1	.	.
C=CCOC(=O)C1=C(C)NC(SC)=C(C#N)C1c1ccc(OCC)cc1 (stereo not given)	-0.5	-3.8	94.7*	-0.3	-0.6	-2.9
Oc1[nH]c2ccccc2c1N=Nc1ccccc1	5.8	-8.4	17.4	-0.1	1.3	4.3
COC(=O)c1cccc(NC(=S)NCCC2=CCCCC2)c1	5.4	-8.4	63.4	0.3	0.7	-0.7
Fc1cccc(NCCc2c[nH]c3ccccc23)n1	0.4	14.7*	.	-0.2	1.4	0.6
CCOC(=O)[C@H]1[C@H]2COc3ccc(C)cc3[C@@H]2N2C(=O)c3cc(F)ccc3NC(=O)[C@@]12C	-0.3	0.6	.	0.2	-0.8	0.2
CN(Cc1c(C(=O)N/N=C/c2ccc(O)cc2)nnn1-c1nonc1N)c1ccccc1	-1.1	24.1*	.	-0.1	-5.1	-2.2

Screening results (PubChem)
